Results published in ChEMBL document CHEMBL1667789, “Synthesis of 4H-chromene, coumarin, 12H-chromeno[2,3-d]pyrimidine derivatives and some of their antimicrobial and cytotoxicity activities” (2011).
Activity calls are given as the source filed them.

Experiments:
Candida albicans = experiment: Antifungal activity against Candida albicans ATCC 10231 at 25 ug/ml by agar diffusion method; type: functional
Outline: (§1)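 Agar diffusion on Sabouraud's agar. Fungal strains came from the NODCAR Microbiology laboratory culture collection. Mycostatine was the reference standard.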

Escherichia coli = experiment: Antimicrobial activity against Escherichia coli ATCC 14169 at 25 ug/ml by agar diffusion method; type: functional
Outline: (§2)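 Agar diffusion on Mueller-Hinton agar. Bacterial strains came from the NODCAR Microbiology laboratory culture collection. Ampicillin was the reference standard.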

Staphylococcus aureus = experiment: Antimicrobial activity against Staphylococcus aureus ATCC 29737 at 25 ug/ml by agar diffusion method; type: functional; outline: as §2
[1] = tested on: Staphylococcus epidermidis; experiment: Antimicrobial activity against Staphylococcus epidermidis ATCC 12228 at 25 ug/ml by agar diffusion method; type: functional; outline: as §2
Cancer cell lines = experiment: Cytotoxicity against human Lung cancer cells; type: functional, cell-based
Outline: (§3)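 Human tumour lines were MCF-7 (breast adenocarcinoma) and HCT (described as lung carcinoma). Cytotoxicity was read by a cell viability assay, with IC50 derived from it.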

MCF7 = experiment: Cytotoxicity against human MCF7 cells; type: functional, cell-based; outline: as §3
Bacillus pumilus = experiment: Antimicrobial activity against Bacillus pumilus ATCC 14884 at 25 ug/ml by agar diffusion method; type: functional; outline: as §2
Bacillus subtilis = experiment: Antimicrobial activity against Bacillus subtilis ATCC 6633 at 25 ug/ml by agar diffusion method; type: functional; outline: as §2
Saccharomyces cerevisiae = experiment: Antifungal activity against Saccharomyces cerevisiae ATCC 9080 at 25 ug/ml by agar diffusion method; type: functional; outline: as §1
[2] = tested on: Bordetella bronchiseptica; experiment: Antimicrobial activity against Bordetella bronchiseptica ATCC 4617 at 25 ug/ml by agar diffusion method; type: functional; outline: as §2

CCOC(=O)C1=C(N)Oc2cc(N(CC)CC)ccc2C1c1ccc(Br)cc1 (stereo not drawn)
inactive: diameter of the inhibition zone (DIZ) (Candida albicans) | diameter of the inhibition zone (DIZ) (Escherichia coli) | diameter of the inhibition zone (DIZ) (Staphylococcus aureus) | diameter of the inhibition zone (DIZ) [1] | Activity (Cancer cell lines) Not toxic | Activity (MCF7) Not toxic | diameter of the inhibition zone (DIZ) (Bacillus pumilus) | diameter of the inhibition zone (DIZ) (Bacillus subtilis) | diameter of the inhibition zone (DIZ) (Saccharomyces cerevisiae) | diameter of the inhibition zone (DIZ) [2]

CCN(CC)c1ccc2c(c1)OC(N)=C(C#N)C2c1ccc(F)cc1 (stereo not drawn)
inactive: diameter of the inhibition zone (DIZ) (Candida albicans) | diameter of the inhibition zone (DIZ) (Escherichia coli) | diameter of the inhibition zone (DIZ) (Staphylococcus aureus) | diameter of the inhibition zone (DIZ) [1] | Activity (Cancer cell lines) Not toxic | Activity (MCF7) Not toxic | diameter of the inhibition zone (DIZ) (Bacillus pumilus) | diameter of the inhibition zone (DIZ) (Bacillus subtilis) | diameter of the inhibition zone (DIZ) (Saccharomyces cerevisiae) | diameter of the inhibition zone (DIZ) [2]

CCN(CC)c1ccc2c(-c3ccc(Cl)cc3)c(C#N)c(=O)oc2c1
inactive: diameter of the inhibition zone (DIZ) (Candida albicans) | diameter of the inhibition zone (DIZ) (Escherichia coli) | diameter of the inhibition zone (DIZ) (Staphylococcus aureus) | diameter of the inhibition zone (DIZ) [1] | diameter of the inhibition zone (DIZ) (Bacillus pumilus) | diameter of the inhibition zone (DIZ) (Bacillus subtilis) | diameter of the inhibition zone (DIZ) (Saccharomyces cerevisiae) | diameter of the inhibition zone (DIZ) [2]
